From ChEMBL document CHEMBL5058577, “EUbOPEN Chemogenomics Library 2 (Multiplex)” (2022)

System: U2OS
Test: Multiplex assay against U2OS
Format: toxicity, cell-based
Details: human
Outline: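 At seeding, live cells were stained with Hoechst33342, BioTracker Green Microtubule Cytoskeleton Dye, MitoTracker Red and Annexin V Alexa Fluor 680. After compound addition they were imaged on a CQ1 microscope at 37°C and 5% CO2, and CellPathfinder machine-learning gating sorted them into Hoechst high-intensity objects or normal cells, with normal cells further split into healthy, pyknosed or fragmented nuclei and pyknosed cells into mitotic or apoptotic. Tubulin, mitochondrial-mass and membrane-permeability phenotypes are given as per cents of cells with healthy nuclei.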

[1] = 12 h, 1 µM, compound concentration 1 uM, replicate 1
[2] = 12 h, 1 µM, compound concentration 1 uM, replicate 2
[3] = 12 h, 10 µM, compound concentration 10 uM, replicate 1
[4] = 12 h, 10 µM, compound concentration 10 uM, replicate 2
[5] = 24 h, 1 µM, compound concentration 1 uM, replicate 1
[6] = 24 h, 1 µM, compound concentration 1 uM, replicate 2
[7] = 24 h, 10 µM, compound concentration 10 uM, replicate 1
[8] = 24 h, 10 µM, compound concentration 10 uM, replicate 2
[9] = 48 h, 1 µM, compound concentration 1 uM, replicate 1
[10] = 48 h, 1 µM, compound concentration 1 uM, replicate 2
[11] = 48 h, 10 µM, compound concentration 10 uM, replicate 1
[12] = 48 h, 10 µM, compound concentration 10 uM, replicate 2

In the case of `Nc1nc(-c2ccco2)c2cnn(Cc3ccccc3F)c2n1`, the “Population Apoptotic (%)” value [1] is reported as 82%, the “Population Fragmented Nuclei (%)” value [1] is reported as 23% and the “Population Healthy Nuclei (%)” value [1] is reported as 68%. For the same compound, the “Population Hoechst High Intensity Objects (%)” value [1] was 1%, the “Population Membrane Permeable-Phenotype (%)” value [1] was 4% and the “Population Mitochondria Different-Phenotype (%)” value [1] was 2%. For the same compound, the “Population Mitotic Cells (%)” value [1] was 17%, the “Population Normal (%)” value [1] was 98% and the “Population Pyknosed Nuclei (%)” value [1] was 8%. The “Population Tubulin-Different-Phenotype (%)” value [1] was 3%, the “Total Cell Count” value [1] was 280 and the “Population Apoptotic (%)” value [2] was 92%. The “Population Healthy Nuclei (%)” value [2] was 64%, the “Population Hoechst High Intensity Objects (%)” value [2] was 0% and the “Population Membrane Permeable-Phenotype (%)” value [2] was 12%. The “Population Mitochondria Different-Phenotype (%)” value [2] was 5%, the “Population Mitotic Cells (%)” value [2] was 7% and the “Population Normal (%)” value [2] was 99%. For the same compound, the “Population Pyknosed Nuclei (%)” value [2] was 12%, the “Population Tubulin-Different-Phenotype (%)” value [2] was 8% and the “Total Cell Count” value [2] was 109. For the same compound, the “Population Apoptotic (%)” value [3] was 87%, the “Population Fragmented Nuclei (%)” value [3] was 41% and the “Population Healthy Nuclei (%)” value [3] was 45%. The “Population Hoechst High Intensity Objects (%)” value [3] was 5%, the “Population Membrane Permeable-Phenotype (%)” value [3] was 10% and the “Population Mitochondria Different-Phenotype (%)” value [3] was 4%. For the same compound, the “Population Mitotic Cells (%)” value [3] was 12%, the “Population Normal (%)” value [3] was 94% and the “Population Pyknosed Nuclei (%)” value [3] was 12%. For the same compound, the “Population Tubulin-Different-Phenotype (%)” value [3] was 7%, the “Total Cell Count” value [3] was 197 and the “Population Apoptotic (%)” value [4] was 77%. For the same compound, the “Population Fragmented Nuclei (%)” value [4] was 20%, the “Population Healthy Nuclei (%)” value [4] was 72% and the “Population Hoechst High Intensity Objects (%)” value [4] was 0%. The “Population Membrane Permeable-Phenotype (%)” value [4] was 5%, the “Population Mitochondria Different-Phenotype (%)” value [4] was 5% and the “Population Mitotic Cells (%)” value [4] was 22%. The “Population Normal (%)” value [4] was 99%, the “Population Pyknosed Nuclei (%)” value [4] was 7% and the “Population Tubulin-Different-Phenotype (%)” value [4] was 1%. For the same compound, the “Total Cell Count” value [4] was 125, the “Population Apoptotic (%)” value [5] was 96% and the “Population Fragmented Nuclei (%)” value [5] was 19%. For the same compound, the “Population Healthy Nuclei (%)” value [5] was 70%, the “Population Hoechst High Intensity Objects (%)” value [5] was 1% and the “Population Membrane Permeable-Phenotype (%)” value [5] was 4%. For the same compound, the “Population Mitochondria Different-Phenotype (%)” value [5] was 1%, the “Population Mitotic Cells (%)” value [5] was 3% and the “Population Normal (%)” value [5] was 98%. The “Population Pyknosed Nuclei (%)” value [5] was 9%, the “Population Tubulin-Different-Phenotype (%)” value [5] was 2% and the “Total Cell Count” value [5] was 332. The “Population Apoptotic (%)” value [6] was 84%, the “Population Fragmented Nuclei (%)” value [6] was 18% and the “Population Healthy Nuclei (%)” value [6] was 71%. The “Population Hoechst High Intensity Objects (%)” value [6] was 4%, the “Population Membrane Permeable-Phenotype (%)” value [6] was 10% and the “Population Mitochondria Different-Phenotype (%)” value [6] was 3%. For the same compound, the “Population Mitotic Cells (%)” value [6] was 15%, the “Population Normal (%)” value [6] was 95% and the “Population Pyknosed Nuclei (%)” value [6] was 10%. For the same compound, the “Population Tubulin-Different-Phenotype (%)” value [6] was 8%, the “Total Cell Count” value [6] was 127 and the “Population Apoptotic (%)” value [7] was 82%. For the same compound, the “Population Fragmented Nuclei (%)” value [7] was 38%, the “Population Healthy Nuclei (%)” value [7] was 53% and the “Population Hoechst High Intensity Objects (%)” value [7] was 5%. The “Population Membrane Permeable-Phenotype (%)” value [7] was 7%, the “Population Mitochondria Different-Phenotype (%)” value [7] was 3% and the “Population Mitotic Cells (%)” value [7] was 17%. For the same compound, the “Population Normal (%)” value [7] was 94%, the “Population Pyknosed Nuclei (%)” value [7] was 7% and the “Population Tubulin-Different-Phenotype (%)” value [7] was 5%. The “Total Cell Count” value [7] was 230, the “Population Apoptotic (%)” value [8] was 90% and the “Population Fragmented Nuclei (%)” value [8] was 19%. For the same compound, the “Population Healthy Nuclei (%)” value [8] was 73%, the “Population Hoechst High Intensity Objects (%)” value [8] was 1% and the “Population Membrane Permeable-Phenotype (%)” value [8] was 5%. The “Population Mitochondria Different-Phenotype (%)” value [8] was 0%, the “Population Mitotic Cells (%)” value [8] was 9% and the “Population Normal (%)” value [8] was 98%. For the same compound, the “Population Tubulin-Different-Phenotype (%)” value [8] was 4%, the “Total Cell Count” value [8] was 157 and the “Population Apoptotic (%)” value [9] was 94%. The “Population Fragmented Nuclei (%)” value [9] was 17%, the “Population Healthy Nuclei (%)” value [9] was 74% and the “Population Hoechst High Intensity Objects (%)” value [9] was 1%. The “Population Membrane Permeable-Phenotype (%)” value [9] was 2%, the “Population Mitochondria Different-Phenotype (%)” value [9] was 2% and the “Population Mitotic Cells (%)” value [9] was 5%. The “Population Normal (%)” value [9] was 98%, the “Population Pyknosed Nuclei (%)” value [9] was 7% and the “Population Tubulin-Different-Phenotype (%)” value [9] was 2%. The “Total Cell Count” value [9] was 462, the “Population Apoptotic (%)” value [10] was 95% and the “Population Fragmented Nuclei (%)” value [10] was 16%. For the same compound, the “Population Healthy Nuclei (%)” value [10] was 67%, the “Population Hoechst High Intensity Objects (%)” value [10] was 6% and the “Population Membrane Permeable-Phenotype (%)” value [10] was 5%. The “Population Mitochondria Different-Phenotype (%)” value [10] was 5%, the “Population Mitotic Cells (%)” value [10] was 4% and the “Population Normal (%)” value [10] was 93%. For the same compound, the “Population Pyknosed Nuclei (%)” value [10] was 15%, the “Population Tubulin-Different-Phenotype (%)” value [10] was 1% and the “Total Cell Count” value [10] was 141. For the same compound, the “Population Apoptotic (%)” value [11] was 95%, the “Population Fragmented Nuclei (%)” value [11] was 37% and the “Population Healthy Nuclei (%)” value [11] was 51%. The “Population Hoechst High Intensity Objects (%)” value [11] was 11%, the “Population Membrane Permeable-Phenotype (%)” value [11] was 17% and the “Population Mitochondria Different-Phenotype (%)” value [11] was 6%. The “Population Mitotic Cells (%)” value [11] was 4%, the “Population Normal (%)” value [11] was 88% and the “Population Pyknosed Nuclei (%)” value [11] was 10%. The “Population Tubulin-Different-Phenotype (%)” value [11] was 11%, the “Total Cell Count” value [11] was 252 and the “Population Apoptotic (%)” value [12] was 86%. The “Population Fragmented Nuclei (%)” value [12] was 23%, the “Population Healthy Nuclei (%)” value [12] was 69% and the “Population Hoechst High Intensity Objects (%)” value [12] was 2%. For the same compound, the “Population Membrane Permeable-Phenotype (%)” value [12] was 12%, the “Population Mitotic Cells (%)” value [12] was 13% and the “Population Normal (%)” value [12] was 97%. For the same compound, the “Population Pyknosed Nuclei (%)” value [12] was 7%, the “Population Tubulin-Different-Phenotype (%)” value [12] was 6% and the “Total Cell Count” value [12] was 196.
